A short description of data set [1]: folding enthalpy; higher = less favourable; fluorescence melt of hairpins on a sequencing array, two-state fit. The settings on record: sodium 0.088 M. The procedure, abridged: (§1)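 To match UV melts, fitted temperatures were raised by 9.35 °C. These fits were bootstrapped two-state models that gave melting temperature and folding enthalpy, combined by inverse variance over four replicates. The input was normalised Cy3 fluorescence of library hairpins with annealed Cy3 and quencher oligos on a sequenced MiSeq flow cell, imaged in 50 mM Na-HEPES pH 8.0, 25 mM NaCl in 2.5 °C steps up to 60 °C.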

A short description of data set [2]: melting temperature; fluorescence melt of hairpins on a sequencing array, two-state fit, raised by 9.35 °C to match UV melts. The settings on record: sodium 0.088 M. The procedure, abridged: as §1

For GGTCTTGGAAACAAGACC (((((((....))))))), in data set [1], the folding enthalpy is -45.2 kcal/mol. For the same sequence, the Tm in data set [2] is 64.2 °C.
The corresponding values for GGTCTTGGAAACGAGACC (((((.(....).))))) are -37.6 kcal/mol and 51.9 °C.
Regarding GGTGAAGGAAACTTCACC (((((((....))))))), in data set [1], the folding enthalpy was -42.6 kcal/mol. The Tm in data set [2] was 63 °C.
In the case of GGTGAATCGAAAGATACC (((..(((....)))))), the folding enthalpy in data set [1] is -16.8 kcal/mol. The Tm in data set [2] was found to be 29.8 °C.
The like results for GGTGACCCGAAAGGGACC (((..(((....)))))) were, in that order, -14.5 kcal/mol and 38.1 °C.
Consider GGTGACCGAAAGGTGACC (((.(((....))).))), for which the folding enthalpy in data set [1] was -42.5 kcal/mol. The Tm in data set [2] stood at 54.4 °C.
Take GGTGACGAAAGTCAACC ((((((....))).))): the folding enthalpy in data set [1] is -19.6 kcal/mol. In data set [2], the Tm was 56.1 °C.
For GGTGACGAAAGTCGTACC ((((((....)))..))), the folding enthalpy in data set [1] is -15.6 kcal/mol. Further, in data set [2], the Tm worked out at 46.2 °C.
Regarding GGTGACGAAAGTCTCACC ((((((....)))..))), in data set [1], the folding enthalpy was -15.1 kcal/mol. In addition, the Tm in data set [2] came to 40.9 °C.
The corresponding values for GGTGACGAAAGTCTTACC ((((((....)))..))) are -15 kcal/mol and 35.8 °C.
Take GGTGACGGAAACGCCACC ((((.((....)).)))): the folding enthalpy in data set [1] was -48 kcal/mol. In data set [2], the Tm was 54.3 °C.
GGTGACGGAAACGTTACC (((.(((....))).))): the folding enthalpy in data set [1] was -38.5 kcal/mol. Also, the Tm in data set [2] came to 53 °C.
As to GGTGAGGGAAACCTCATC (.(((((....))))).), in data set [1], the folding enthalpy was -25.1 kcal/mol. Besides, the Tm in data set [2] was 48.5 °C.
With GGTGAGGGAAACCTCGCC ((.((((....)))).)), in data set [1], the folding enthalpy is -36.5 kcal/mol. For the same sequence, the Tm in data set [2] worked out at 58.1 °C.
With GGTGATGCGAAAGCAACC (((..(((....)))))), in data set [1], the folding enthalpy was -13.7 kcal/mol. In addition, the Tm in data set [2] worked out at 36.9 °C.
The like results for GGTGATGGAAACATTGCC ((..(((....)))..)) were, in that order, -32.5 kcal/mol and 38.3 °C.
Take GGTGCAGGAAACCGCACC (((((.(....).))))): the folding enthalpy in data set [1] is -45.1 kcal/mol. The Tm in data set [2] amounted to 57 °C.
On to GGTGCAGGAAACTGCGTC (..((((....))))..), for which the folding enthalpy in data set [1] is -10.3 kcal/mol. For the same sequence, the Tm in data set [2] worked out at 35.6 °C.
GGTGCCCGAAAGGGAACC (((.(((....))).))): the folding enthalpy in data set [1] is -35.8 kcal/mol. For the same sequence, in data set [2], the Tm was 65.1 °C.
The like results for GGTGCCGAAAGGCCACC ((((((....))).))) were, in that order, -18.2 kcal/mol and 60.4 °C.
With GGTGCCGAAAGGCCGACC ((((((....)))..))), the folding enthalpy in data set [1] is -14.1 kcal/mol. Also, the Tm in data set [2] was 41.9 °C.
The like results for GGTGCCGAAAGGCGACC ((((((....))).))) were, in that order, -16.8 kcal/mol and 61 °C.
GGTGCCGAAAGGCTGACC ((((((....)))..))): in data set [1], the folding enthalpy is -13.9 kcal/mol. Further, the Tm in data set [2] was determined as 46.8 °C.
As to GGTGCCGGAAACGACACC ((((.((....)).)))), the folding enthalpy in data set [1] is -44.9 kcal/mol. In data set [2], the Tm stood at 54.6 °C.
GGTGCCGGAAACGGCGTC (..((((....))))..): the folding enthalpy in data set [1] was -9.71 kcal/mol. The Tm in data set [2] was 42.2 °C.
For the sequence GGTGCGGGAAACCACACC ((((.((....)).)))), the folding enthalpy in data set [1] is -54.3 kcal/mol. Moreover, the Tm in data set [2] came out at 51.1 °C.
For GGTGCGGGAAACTGCACC (((((.(....).))))), in data set [1], the folding enthalpy is -40.6 kcal/mol. Also, the Tm in data set [2] is 63.1 °C.
For the sequence GGTGCTCGAAAGAGAACC (((.(((....))).))), the folding enthalpy in data set [1] is -48.3 kcal/mol. In data set [2], the Tm was 54.1 °C.
Take GGTGCTCGAAAGAGACC (((.(((....)))))): the folding enthalpy in data set [1] was -19.4 kcal/mol. Further, the Tm in data set [2] amounted to 46.5 °C.
Take GGTGCTGGAAACAGTGCC ((..(((....)))..)): the folding enthalpy in data set [1] was -37.8 kcal/mol. Further, the Tm in data set [2] worked out at 50.1 °C.
The like results for GGTGCTGGAAACGGCACC (((((.(....).))))) were, in that order, -45.8 kcal/mol and 62.9 °C.
In the case of GGTGCTGGAAACGGCATC (.(((.(....).))).), the folding enthalpy in data set [1] was -25.4 kcal/mol. The Tm in data set [2] was found to be 44.2 °C.
With GGTGGAGCGAAAGCTACC (((..(((....)))))), the folding enthalpy in data set [1] is -13.7 kcal/mol. Further, the Tm in data set [2] came out at 44.1 °C.
The corresponding values for GGTGGAGGAAACTCCGCC ((.((((....)))).)) are -46 kcal/mol and 57.8 °C.
Turning to GGTGGCGAAAGCCCACC ((((((....))).))), the folding enthalpy in data set [1] was -17.5 kcal/mol. Besides, the Tm in data set [2] is 61.7 °C.
Turning to GGTGGCGAAAGCCGACC ((((((....))).))), the folding enthalpy in data set [1] was -17.6 kcal/mol. In addition, the Tm in data set [2] is 59.6 °C.
The like results for GGTGGCGAAAGCCGTACC ((((((....)))..))) were, in that order, -13.3 kcal/mol and 44.7 °C.
The like results for GGTGGCGAAAGCCTCACC ((((((....)))..))) were, in that order, -12.7 kcal/mol and 45.2 °C.
Consider GGTGGCGAAAGCCTTACC ((((((....)))..))), for which, in data set [1], the folding enthalpy was -14 kcal/mol. Further, the Tm in data set [2] turned out to be 40.2 °C.
In the case of GGTGGCGGAAACGCTACC (((.(((....))).))), the folding enthalpy in data set [1] is -39.8 kcal/mol. Moreover, the Tm in data set [2] was found to be 59.9 °C.
With GGTGGGAAACCACC (((((....))))), in data set [1], the folding enthalpy is -24.4 kcal/mol. Further, in data set [2], the Tm was determined as 62.4 °C.
For the sequence GGTGGGCGAAAGCCGACC (((.(((....))).))), the folding enthalpy in data set [1] is -19.6 kcal/mol. Further, the Tm in data set [2] came out at 61.9 °C.
The corresponding values for GGTGGTCCGAAAGGAACC (((..(((....)))))) are -14.1 kcal/mol and 48.9 °C.
On to GGTGGTCGAAAGACAACC (((.(((....))).))), for which the folding enthalpy in data set [1] was -39.2 kcal/mol. Moreover, the Tm in data set [2] was 55.6 °C.
For GGTGGTGAAAACCACC ((((((....)))))), the folding enthalpy in data set [1] is -32.5 kcal/mol. Further, in data set [2], the Tm came to 68.2 °C.
For the sequence GGTGGTGGAAACGCCACC (((((.(....).))))), the folding enthalpy in data set [1] is -35.4 kcal/mol. In data set [2], the Tm was determined as 63.5 °C.
For the sequence GGTGGTGGAAACGCCATC (.(((.(....).))).), the folding enthalpy in data set [1] was -22.8 kcal/mol. Besides, in data set [2], the Tm amounted to 46.6 °C.
The like results for GGTGTAGGAAACTACACC (((((((....))))))) were, in that order, -44.8 kcal/mol and 60.4 °C.
The like results for GGTGTAGGAAACTACGTC (..((((....))))..) were, in that order, -9.53 kcal/mol and 29.8 °C.
The like results for GGTGTCCGAAAGGAGACC (((.(((....))).))) were, in that order, -42.9 kcal/mol and 58.3 °C.
Take GGTGTCCGAAAGGATACC (((.(((....))).))): the folding enthalpy in data set [1] was -41.5 kcal/mol. Further, the Tm in data set [2] turned out to be 59.9 °C.
Regarding GGTGTCGAAAGACAACC ((((((....))).))), in data set [1], the folding enthalpy was -26.1 kcal/mol. The Tm in data set [2] is 55.7 °C.
The corresponding values for GGTGTCGAAAGACCACC ((((((....))).))) are -27.6 kcal/mol and 49.7 °C.
As to GGTGTCGAAAGACCGACC ((((((....)))..))), in data set [1], the folding enthalpy is -14.9 kcal/mol. The Tm in data set [2] turned out to be 39.1 °C.
Turning to GGTGTCGAAAGACTAACC ((((((....)))..))), the folding enthalpy in data set [1] was -20.9 kcal/mol. For the same sequence, the Tm in data set [2] was 40.4 °C.
GGTGTCGAAAGACTTACC ((((((....)))..))): the folding enthalpy in data set [1] is -17.7 kcal/mol. Moreover, the Tm in data set [2] came out at 37.4 °C.
Take GGTGTCGCGAAAGCGACC (((..(((....)))))): the folding enthalpy in data set [1] is -7.75 kcal/mol. In data set [2], the Tm was 54 °C.
For GGTGTCGGAAACGATACC (((.(((....))).))), the folding enthalpy in data set [1] is -52 kcal/mol. Moreover, the Tm in data set [2] was determined as 54.4 °C.
As to GGTGTCTCGAAAGAGACC (((..(((....)))))), the folding enthalpy in data set [1] was -12.3 kcal/mol. The Tm in data set [2] was 49.4 °C.
With GGTGTGACGAAAGTCACC (((..(((....)))))), in data set [1], the folding enthalpy was -7.87 kcal/mol. Besides, the Tm in data set [2] was 43.6 °C.
Regarding GGTGTGCCGAAAGGCACC (((..(((....)))))), the folding enthalpy in data set [1] was -7.6 kcal/mol. Also, in data set [2], the Tm was found to be 49.7 °C.
For the sequence GGTGTGGGAAACCGCACC ((((.((....)).)))), the folding enthalpy in data set [1] was -42.9 kcal/mol. The Tm in data set [2] was 60.4 °C.
Turning to GGTGTGGGAAACTACACC (((((.(....).))))), in data set [1], the folding enthalpy was -46.6 kcal/mol. In data set [2], the Tm was found to be 52.6 °C.
Consider GGTGTTCGAAAGAAAACC (((.(((....))).))), for which the folding enthalpy in data set [1] is -25.3 kcal/mol. In addition, the Tm in data set [2] was found to be 45.2 °C.
Take GGTGTTCGAAAGAAGACC (((.(((....))).))): in data set [1], the folding enthalpy is -40.4 kcal/mol. Besides, the Tm in data set [2] is 50.5 °C.
The like results for GGTGTTCGAAAGAATACC (((.(((....))).))) were, in that order, -45.6 kcal/mol and 53.6 °C.
As for GGTGTTGAAAAACACC ((((((....)))))), in data set [1], the folding enthalpy was -37 kcal/mol. In data set [2], the Tm came out at 57.9 °C.
For the sequence GGTGTTGGAAACAACGTC (..((((....))))..), the folding enthalpy in data set [1] is -26.5 kcal/mol. In addition, in data set [2], the Tm turned out to be 47.2 °C.
On to GGTGTTGGAAACAGTACC (((..((....))..))), for which, in data set [1], the folding enthalpy is -18.7 kcal/mol. For the same sequence, the Tm in data set [2] came to 31.7 °C.
The corresponding values for GGTGTTGGAAACGACATC (.(((.(....).))).) are -21.3 kcal/mol and 33.2 °C.
Turning to GGTGTTGGAAACGATACC (((.(.(....).).))), in data set [1], the folding enthalpy was -14.2 kcal/mol. Besides, the Tm in data set [2] is 33.2 °C.
For GGTTACACGAAAGTGACC (((..(((....)))))), the folding enthalpy in data set [1] was -16.6 kcal/mol. In addition, in data set [2], the Tm was determined as 35.5 °C.
Take GGTTACCCGAAAGGGACC (((..(((....)))))): the folding enthalpy in data set [1] was -12.9 kcal/mol. Also, the Tm in data set [2] came out at 35.2 °C.

Source of the values: the array DNA melting data of Ke et al. (doi:10.1101/2024.01.08.574731).
